In ChEMBL document CHEMBL1155093 (Bioorg Med Chem Lett, 2008):

Columns and labels:
[1] = molecular target: T1, Nuclear receptor subfamily 1 group I member 2 (Homo sapiens, UniProt O75469); test: Induction of PXR transactivation in HepG2 cells; assay type: cell-based
T1 sequence (O75469 whole entry): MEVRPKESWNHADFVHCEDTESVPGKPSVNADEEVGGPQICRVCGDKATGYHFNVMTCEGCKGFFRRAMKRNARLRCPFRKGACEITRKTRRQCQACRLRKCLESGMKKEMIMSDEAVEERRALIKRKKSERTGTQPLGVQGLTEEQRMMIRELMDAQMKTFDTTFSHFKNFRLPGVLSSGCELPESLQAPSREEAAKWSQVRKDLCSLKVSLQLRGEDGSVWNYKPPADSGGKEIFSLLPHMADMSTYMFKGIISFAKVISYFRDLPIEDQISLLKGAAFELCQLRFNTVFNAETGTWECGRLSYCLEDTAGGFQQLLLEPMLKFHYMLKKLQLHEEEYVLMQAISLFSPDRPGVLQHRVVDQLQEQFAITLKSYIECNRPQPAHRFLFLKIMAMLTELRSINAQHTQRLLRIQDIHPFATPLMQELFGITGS
Outline: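 HepG2 cells transiently transfected with PXR-pcDNA3 and Cyp3A-Luc reporter, cryopreserved, then thawed into DMEM with 5% charcoal/dextran FBS. Ten concentrations, 1:3 serial dilution, DMSO 0.1% final; 24 h at 37 °C. Luciferase luminescence read. % activation relative to 10 µM rifampicin (total) and DMSO (blank); EC50 and Emax from concentration–%Act plot.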

[2] = molecular target: T1, Nuclear receptor subfamily 1 group I member 2; test: Inhibition of refampicin-mediated PXR activation in HepG2 cells; assay type: cell-based
Outline: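 HepG2 cells transiently co-transfected with PXR-pcDNA3 and Cyp3A-Luc, cryopreserved and thawed into charcoal/dextran-FBS medium. Co-incubated with 10 µM rifampicin plus compound at ten concentrations (1:3 dilution, 0.1% DMSO final), 24 h at 37 °C; luciferase luminescence. Percent inhibition computed; IC50 and Imax taken from the concentration–%Inh plot.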

Cytochrome P450 3A4 = Cytochrome P450 3A4 (Homo sapiens, UniProt P08684); test: Inhibition of CYP3A4 in human liver microsome; assay type: ADME, microsomes
Outline: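 Pooled human liver microsomes 0.1 mg/mL, midazolam 5 µM, NADPH 1 mM, 5 min reaction. Time-dependent variant: 30 min preincubation without midazolam, then midazolam added for 5 min. 1-Hydroxymidazolam measured against DMSO control; IC50 and maximum inhibition taken from the concentration–%Inh plot.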

Caco-2 = test: Cytotoxicity against human Caco-2 cells assessed as viability upto 100 uM by MTT assay; assay type: functional
Outline: (§1)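 MTT viability read-out; cells exposed to a concentration range of drug for 48 h. Three separate experiments, each run in triplicate.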

LS174T = test: Cytotoxicity against human LS174T cells assessed as viability upto 100 uM by MTT assay; assay type: functional; outline: as §1
SK-OV-3 = test: Cytotoxicity against human SKOV3 cells assessed as viability upto 100 uM by MTT assay; assay type: functional; outline: as §1
[3] = Cytotoxicity against human CRL cells assessed as viability upto 100 uM by MTT assay; assay type: cell-based; conditions: read-out: Activity; outline: as §1

Cytochrome P450 3A4, sequence (P08684 whole entry): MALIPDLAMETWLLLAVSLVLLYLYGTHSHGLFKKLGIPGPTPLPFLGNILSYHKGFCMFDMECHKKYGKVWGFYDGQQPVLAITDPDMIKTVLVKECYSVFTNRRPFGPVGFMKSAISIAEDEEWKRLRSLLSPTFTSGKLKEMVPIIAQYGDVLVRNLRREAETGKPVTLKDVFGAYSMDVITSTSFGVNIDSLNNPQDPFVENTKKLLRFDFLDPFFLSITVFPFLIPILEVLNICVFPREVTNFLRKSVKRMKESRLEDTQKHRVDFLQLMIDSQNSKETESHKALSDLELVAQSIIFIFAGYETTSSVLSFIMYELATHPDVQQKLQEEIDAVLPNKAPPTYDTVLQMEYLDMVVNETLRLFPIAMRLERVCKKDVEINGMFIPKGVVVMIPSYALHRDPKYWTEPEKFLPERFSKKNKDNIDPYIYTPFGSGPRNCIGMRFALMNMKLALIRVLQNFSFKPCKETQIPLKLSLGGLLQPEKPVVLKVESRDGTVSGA

Row | Activity [1] [%] | inhibition (INH) [2] [%] | IC50 (Cytochrome P450 3A4) [µM] | SMILES | Activity (Caco-2) [%] | Activity (LS174T) [%] | Activity (SK-OV-3) [%] | viability [3] [%]
1 | 10 | 109 | – | CC(=O)N1CCN(c2ccc(OCC3COC(C)(c4ccc(Cl)cc4Cl)O3)cc2)CC1 (stereo not drawn) | – | – | – | –
2 | 10 | 103 | > 40 | CC(=O)N1CCN(c2ccc(OC[C@H]3CO[C@@](C)(c4ccc(F)cc4F)O3)cc2)CC1 | 98 | 98 | 98 | 98
3 | – | – | – | CC(=O)N1CCN(c2ccc(OC[C@H]3CO[C@](Cn4ccnc4)(c4ccc(Cl)cc4Cl)O3)cc2)CC1 [KETOCONAZOLE] | 65 | 65 | 65 | 65
